Converted amounts (≈) assume the structure as drawn.
Assays:
Type in all cases: functional
Klebsiella pneumoniae [1] = test: Antibacterial activity against ESBL-positive Klebsiella pneumoniae 14-19 after 18 to 24 hrs
Summary of the method: (§1)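 MIC by standard NCCLS reference procedure (M100-S11); lowest concentration of compound inhibiting visible bacterial growth after incubation at 35 °C for 18–24 h, read as complete inhibition of growth. Ciprofloxacin, levofloxacin and moxifloxacin run alongside as reference agents.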

Staphylococcus aureus [2] = test: Antibacterial activity against Staphylococcus aureus CMCC 26003 after 18 to 24 hrs; summary of the method: as §1
[3] = test system: Staphylococcus epidermidis; test: Antibacterial activity against methicillin-resistant Staphylococcus epidermidis 14-39 after 18 to 24 hrs
Pseudomonas aeruginosa [4] = test: Antibacterial activity against Pseudomonas aeruginosa 14-16 after 18 to 24 hrs; summary of the method: as §1
Staphylococcus aureus [5] = test: Antibacterial activity against methicillin-sensitive Staphylococcus aureus 14-1 after 18 to 24 hrs; summary of the method: as §1
Escherichia coli [6] = test: Antibacterial activity against Escherichia coli ATCC 25922 after 18 to 24 hrs; summary of the method: as §1
[7] = test system: Staphylococcus epidermidis; test: Antibacterial activity against methicillin-sensitive Staphylococcus epidermidis 14-2 after 18 to 24 hrs; summary of the method: as §1
Escherichia coli [8] = test: Antibacterial activity against Escherichia coli 14-1 after 18 to 24 hrs; summary of the method: as §1
Enterococcus faecium [9] = test: Antibacterial activity against Enterococcus faecium 14-5 after 18 to 24 hrs; summary of the method: as §1
Pseudomonas aeruginosa [10] = test: Antibacterial activity against Pseudomonas aeruginosa 14-9 after 18 to 24 hrs; summary of the method: as §1
[11] = test system: Mycobacterium tuberculosis; test: Antimycobacterial activity against Mycobacterium tuberculosis H37Rv ATCC 27294 by alamar blue assay
Summary of the method: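 Microplate Alamar Blue Assay; MIC is the lowest concentration giving ≥90% reduction in fluorescence relative to the mean of replicate bacterium-only controls. MDR strain 6133 is resistant to isoniazid and rifampicin.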

Enterococcus faecalis [12] = test: Antibacterial activity against Enterococcus faecalis 14-2 after 18 to 24 hrs; summary of the method: as §1
Enterococcus faecium [13] = test: Antibacterial activity against Enterococcus faecium 14-1 after 18 to 24 hrs; summary of the method: as §1
Enterococcus faecium [14] = test: Antibacterial activity against Enterococcus faecium 14-2 after 18 to 24 hrs; summary of the method: as §1
Escherichia coli [15] = test: Antibacterial activity against ESBL-positive Escherichia coli 14-2 after 18 to 24 hrs; summary of the method: as §1
Klebsiella pneumoniae [16] = test: Antibacterial activity against ESBL-positive Klebsiella pneumoniae 14-17 after 18 to 24 hrs; summary of the method: as §1
Staphylococcus aureus [17] = test: Antibacterial activity against methicillin-resistant Staphylococcus aureus 14-5 after 18 to 24 hrs
Enterococcus faecalis [18] = test: Antibacterial activity against Enterococcus faecalis 14-1 after 18 to 24 hrs; summary of the method: as §1
Staphylococcus aureus [19] = test: Antibacterial activity against methicillin-sensitive Staphylococcus aureus 14-4 after 18 to 24 hrs; summary of the method: as §1
[20] = test system: Staphylococcus epidermidis; test: Antibacterial activity against methicillin-resistant Staphylococcus epidermidis 14-37 after 18 to 24 hrs
Klebsiella pneumoniae [21] = test: Antibacterial activity against ESBL-positive Klebsiella pneumoniae 14-18 after 18 to 24 hrs; summary of the method: as §1
Pseudomonas aeruginosa [22] = test: Antibacterial activity against Pseudomonas aeruginosa 14-14 after 18 to 24 hrs; summary of the method: as §1
Pseudomonas aeruginosa [23] = test: Antibacterial activity against Pseudomonas aeruginosa 14-19 after 18 to 24 hrs; summary of the method: as §1
Klebsiella pneumoniae [24] = test: Antibacterial activity against Klebsiella pneumoniae 14-1 after 18 to 24 hrs; summary of the method: as §1
[25] = test system: Staphylococcus epidermidis; test: Antibacterial activity against methicillin-resistant Staphylococcus epidermidis 14-21 after 18 to 24 hrs
Klebsiella pneumoniae [26] = test: Antibacterial activity against Klebsiella pneumoniae 14-2 after 18 to 24 hrs; summary of the method: as §1
Klebsiella pneumoniae [27] = test: Antibacterial activity against Klebsiella pneumoniae 14-3 after 18 to 24 hrs; summary of the method: as §1
Pseudomonas aeruginosa [28] = test: Antibacterial activity against Pseudomonas aeruginosa ATCC 27853 after 18 to 24 hrs; summary of the method: as §1
Enterococcus faecium [29] = test: Antibacterial activity against Enterococcus faecium 14-6 after 18 to 24 hrs; summary of the method: as §1
Staphylococcus aureus [30] = test: Antibacterial activity against methicillin-resistant Staphylococcus aureus 14-4 after 18 to 24 hrs
Escherichia coli [31] = test: Antibacterial activity against Escherichia coli 14-2 after 18 to 24 hrs; summary of the method: as §1
Pseudomonas aeruginosa [32] = test: Antibacterial activity against Pseudomonas aeruginosa 14-15 after 18 to 24 hrs; summary of the method: as §1
[33] = test system: Staphylococcus epidermidis; test: Antibacterial activity against methicillin-resistant Staphylococcus epidermidis 14-22 after 18 to 24 hrs
Streptococcus pneumoniae = test: Antibacterial activity against Streptococcus pneumoniae ATCC 19615 after 18 to 24 hrs; summary of the method: as §1
Klebsiella pneumoniae [34] = test: Antibacterial activity against Klebsiella pneumoniae 14-4 after 18 to 24 hrs; summary of the method: as §1
Staphylococcus aureus [35] = test: Antibacterial activity against methicillin-sensitive Staphylococcus aureus 14-2 after 18 to 24 hrs; summary of the method: as §1
Staphylococcus aureus [36] = test: Antibacterial activity against methicillin-sensitive Staphylococcus aureus 14-3 after 18 to 24 hrs; summary of the method: as §1
Escherichia coli [37] = test: Antibacterial activity against ESBL-positive Escherichia coli 14-1 after 18 to 24 hrs; summary of the method: as §1

SMILES | MIC (Klebsiella pneumoniae [1]) | MIC (Staphylococcus aureus [2]) | MIC [3] | MIC (Pseudomonas aeruginosa [4]) | MIC (Staphylococcus aureus [5]) | MIC (Escherichia coli [6]) | MIC [7] | MIC (Escherichia coli [8]) | MIC (Enterococcus faecium [9]) | MIC (Pseudomonas aeruginosa [10]) | MIC90 [11] | MIC (Enterococcus faecalis [12]) | MIC (Enterococcus faecium [13]) | MIC (Enterococcus faecium [14]) | MIC (Escherichia coli [15]) | MIC (Klebsiella pneumoniae [16]) | MIC (Staphylococcus aureus [17]) | MIC (Enterococcus faecalis [18]) | MIC (Staphylococcus aureus [19]) | MIC [20] | further results
Cc1ccc(CO/N=C2\CN(c3nc4c(cc3F)c(=O)c(C(=O)O)cn4[C@@H]3C[C@@H]3F)CC2CN)cc1 (stereo partly specified) | 128 µg/mL (≈ 257 µM) | < 0.008 µg/mL | 16 µg/mL (≈ 32.2 µM) | 8 µg/mL (≈ 16.1 µM) | 2 µg/mL (≈ 4.02 µM) | < 0.008 µg/mL | 8 µg/mL (≈ 16.1 µM) | 16 µg/mL (≈ 32.2 µM) | 8 µg/mL (≈ 16.1 µM) | 8 µg/mL (≈ 16.1 µM) | < 0.25 µg/mL | < 0.008 µg/mL | 0.5 µg/mL (≈ 1.01 µM) | 0.5 µg/mL (≈ 1.01 µM) | 64 µg/mL (≈ 129 µM) | 8 µg/mL (≈ 16.1 µM) | 4 µg/mL (≈ 8.04 µM) | 32 µg/mL (≈ 64.3 µM) | 0.015 µg/mL (≈ 0.0302 µM) | 8 µg/mL (≈ 16.1 µM) | MIC (Klebsiella pneumoniae [21]): 8 µg/mL (≈ 16.1 µM); MIC (Pseudomonas aeruginosa [22]): 8 µg/mL (≈ 16.1 µM); MIC (Pseudomonas aeruginosa [23]): 8 µg/mL (≈ 16.1 µM); MIC (Klebsiella pneumoniae [24]): 64 µg/mL (≈ 129 µM); MIC [25]: 4 µg/mL (≈ 8.04 µM); MIC (Klebsiella pneumoniae [26]): 128 µg/mL (≈ 257 µM); MIC (Klebsiella pneumoniae [27]): 64 µg/mL (≈ 129 µM); MIC (Pseudomonas aeruginosa [28]): 4 µg/mL (≈ 8.04 µM); MIC (Enterococcus faecium [29]): 4 µg/mL (≈ 8.04 µM); MIC (Staphylococcus aureus [30]): 8 µg/mL (≈ 16.1 µM); MIC (Escherichia coli [31]): 32 µg/mL (≈ 64.3 µM); MIC (Pseudomonas aeruginosa [32]): 8 µg/mL (≈ 16.1 µM); MIC [33]: 2 µg/mL (≈ 4.02 µM); MIC (Streptococcus pneumoniae): < 0.008 µg/mL; MIC (Klebsiella pneumoniae [34]): 128 µg/mL (≈ 257 µM); MIC (Staphylococcus aureus [35]): < 0.008 µg/mL; MIC (Staphylococcus aureus [36]): < 0.008 µg/mL; MIC (Escherichia coli [37]): 2 µg/mL (≈ 4.02 µM)
NCC1CN(c2nc3c(cc2F)c(=O)c(C(=O)O)cn3[C@@H]2C[C@@H]2F)C/C1=N\OCc1ccc([N+](=O)[O-])cc1 (stereo partly specified) | 128 µg/mL (≈ 242 µM) | 0.015 µg/mL (≈ 0.0284 µM) | 8 µg/mL (≈ 15.1 µM) | 16 µg/mL (≈ 30.3 µM) | 4 µg/mL (≈ 7.57 µM) | 0.25 µg/mL (≈ 0.473 µM) | 128 µg/mL (≈ 242 µM) | 128 µg/mL (≈ 242 µM) | 8 µg/mL (≈ 15.1 µM) | 4 µg/mL (≈ 7.57 µM) | 0.467 µg/mL (≈ 0.884 µM) | 0.25 µg/mL (≈ 0.473 µM) | 4 µg/mL (≈ 7.57 µM) | 4 µg/mL (≈ 7.57 µM) | > 128 µg/mL | 8 µg/mL (≈ 15.1 µM) | 4 µg/mL (≈ 7.57 µM) | 64 µg/mL (≈ 121 µM) | 0.125 µg/mL (≈ 0.237 µM) | 4 µg/mL (≈ 7.57 µM) | MIC (Klebsiella pneumoniae [21]): 16 µg/mL (≈ 30.3 µM); MIC (Pseudomonas aeruginosa [22]): 16 µg/mL (≈ 30.3 µM); MIC (Pseudomonas aeruginosa [23]): 16 µg/mL (≈ 30.3 µM); MIC (Klebsiella pneumoniae [24]): 128 µg/mL (≈ 242 µM); MIC [25]: 16 µg/mL (≈ 30.3 µM); MIC (Klebsiella pneumoniae [26]): 128 µg/mL (≈ 242 µM); MIC (Klebsiella pneumoniae [27]): 128 µg/mL (≈ 242 µM); MIC (Pseudomonas aeruginosa [28]): 4 µg/mL (≈ 7.57 µM); MIC (Enterococcus faecium [29]): 4 µg/mL (≈ 7.57 µM); MIC (Staphylococcus aureus [30]): 128 µg/mL (≈ 242 µM); MIC (Escherichia coli [31]): 128 µg/mL (≈ 242 µM); MIC (Pseudomonas aeruginosa [32]): 16 µg/mL (≈ 30.3 µM); MIC [33]: 8 µg/mL (≈ 15.1 µM); MIC (Streptococcus pneumoniae): 0.015 µg/mL (≈ 0.0284 µM); MIC (Klebsiella pneumoniae [34]): 128 µg/mL (≈ 242 µM); MIC (Staphylococcus aureus [35]): 0.06 µg/mL (≈ 0.114 µM); MIC (Staphylococcus aureus [36]): 0.03 µg/mL (≈ 0.0568 µM); MIC (Escherichia coli [37]): 4 µg/mL (≈ 7.57 µM)
